Bioassay records (PubChem)
Sampled rows, rich in hits. Any-hit rate of the full collection: about 4.8%.
Mot1-301 SUMO – blocks SUMOylation pathway, rescuing yeast Mot1-301 growth | S. cerevisiae Mot1-301 growth rescue, ATP luminescence, 38.5C; percent above DMSO median, 100 means doubled | growth rescue, % at 18.8 µM | 320,000 tested, 1% active;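 active means every valid replicate shows activation above 250% relative to neutral control wells; inactive means the rest, any valid replicate at or below 250%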;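 further: OY570 slx delta 5 strain wells were the positive control but not used for scaling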
T cruzi repl – blocks replication of Trypanosoma cruzi; T. cruzi beta-gal in NIH3T3, luminescence, 90 h; inhibition, % (concentration not given with the values); 300,000 tested, 1.4% active;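 active means mean inhibition across valid replicates above about 55%, limit read from the data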;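 further: signal also drops with host cell toxicity which is not excluded here; 0% = plate median of DMSO wells and 100% = zero luminescence signal; higher percent means less beta-gal luminescence so fewer parasites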
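Test system: β-gal T. cruzi (Tulahuen C4) inside NIH/3T3 cells / Quantity: 5,000 cells/well / Measured by: luminescence from GalScreen with 0.05% NP40, read after 60 min / Medium: DMEM plus 2% FBS / Measure: parasite load inhibition, % / Reagent: Tulahuen C4 trypomastigotes, 5000/well / Schedule: co-culture of at least 90 h after 3 h attachment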
CSC inhib – cancer stem cell inhibition | inhibition, % at 7.5 µM | cancer stem cell-like cells viability, luminescence | 300,000 tested, 1.1% active | AID 2717; in the data active means inhibition above about 75%; tested in HMLE shEcad cells
Efflux pump mplx – inhibitors of Candida antifungal efflux pumps expressed in yeast | S. cerevisiae Candida pump triplex, Nile Red efflux | inhibition, % at 10 µM | 330,000 tested, 0.44% active | AID 485275;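 active means plate passing quality check with inhibition over a set limit, or well fluorescence over plate mean plus 4 SD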;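 further: Nile Red retained in pooled yeast measured as flow cytometry median fluorescence; 0% = buffer negative control and 100% = Enniatin B positive control; higher means more Nile Red kept so more efflux inhibition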
WT yeast gro inh – growth inhibition of WT yeast, mitochondrial fusion screen. inhibition, % at 10 µM. AID 1362. mitochondrial fusion phenotypic screen, WT strain. 190,000 tested, 2.1% active; in the data active means inhibition above about 58%; tested in S. cerevisiae
Beta apoptosis – blocks beta cell apoptosis; INS-1E cytokine-induced death, ATP luminescence, 48 h; percent of positive-control rescue, neutral wells zero; protection from apoptosis, % (test concentration not listed); 300,000 tested, 0.8% active;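 active means Every replicate reaches about 75%, or at least half do and their mean reaches it too, limit read from the data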;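 further: 0% = cytokine-treated negative control wells and 100% = positive control rescue; higher means more ATP so stronger rescue from cytokine killing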
Mot1 SUMO dose – SUMO pathway inhibitors in yeast Mot1-301 growth; shares compounds with Mot1-301 SUMO; 2,300 tested, under 10 active; AID 493004; S. cerevisiae Mot1-301 galactose growth, ATP luminescence, 24 h; -100 = growth of slx-deleted rescue strain; growth activity, percent, % at 42 µM;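 active means Signal drops as the depositor expects, and the fitted half-maximal dose is no more than ten times the top valid tested dose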;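 further: more negative values mean stronger growth rescue toward the control strain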
* marks the source's active call; other numbers are inactive results; [ ] = dose if it differs, or a comment.

Screening O=C1C(=C2SCCCS2)CC/C1=C\c1ccc(F)cc1 returned Mot1-301 SUMO 4, T cruzi repl 11, CSC inhib 36, Efflux pump mplx 0, WT yeast gro inh 21 and Beta apoptosis 8.
COc1ccccc1OCCCOc1c(C)cc(C)cc1Br was read as Mot1-301 SUMO 0, T cruzi repl 13, CSC inhib 11, Efflux pump mplx 0, WT yeast gro inh 7 and Beta apoptosis -3.
For COc1ccc2c(CC(=O)Nc3ccc(OC)c(NS(=O)(=O)c4ccc(F)cc4)c3)coc2c1 the results were Mot1-301 SUMO 560*, T cruzi repl -30, CSC inhib 21, Efflux pump mplx 0, WT yeast gro inh -25, Beta apoptosis 1 and Mot1 SUMO dose -1.
Screening Nc1ccccc1N1C(=O)c2cccc3cccc(c23)C1=O returned Mot1-301 SUMO -8, T cruzi repl -19, CSC inhib -2, Efflux pump mplx 0 and Beta apoptosis -1.
For Cc1cc(C(=O)NNC(=O)c2ccc(C)s2)c(C)o1 the results were Mot1-301 SUMO 476*, T cruzi repl 0, CSC inhib -13, Efflux pump mplx 0, Beta apoptosis -2 and Mot1 SUMO dose 0.
For CC(/C=C/c1ccc2c(c1)OCO2)=N/NC(=O)c1ccc(C)nc1 the results were Mot1-301 SUMO 10, T cruzi repl -4, Efflux pump mplx 0, WT yeast gro inh -9 and Beta apoptosis -4.
`COC(=O)c1cccc(NS(=O)(=O)c2cccs2)c1C` gave Mot1-301 SUMO 65, T cruzi repl -9, CSC inhib -17, Efflux pump mplx 0, WT yeast gro inh 17 and Beta apoptosis -5.
Screening CCCCSc1nnc(-c2ccccc2N)c(=O)[nH]1 returned Mot1-301 SUMO -6, T cruzi repl 0, CSC inhib 4, Efflux pump mplx 0, WT yeast gro inh 25 and Beta apoptosis -8.
`Cc1cc(C)n(C(=O)CNC(=O)c2ccc3c(c2)OCCO3)n1` gave Mot1-301 SUMO 601*, T cruzi repl 5, CSC inhib -13, Efflux pump mplx 0, WT yeast gro inh 3, Beta apoptosis -3 and Mot1 SUMO dose 0.
COc1cccc(C(C(=O)NC(C)(C)C)N(CC(C)C)C(=O)CCC(=O)Nc2cc(C)on2)c1OC (stereo not given) was read as Mot1-301 SUMO -7, T cruzi repl 32, CSC inhib -6, Efflux pump mplx 0, WT yeast gro inh 9 and Beta apoptosis 0.
Cc1ccc(N2CN(CCc3ccccc3)CNC2=S)cc1 was read as Mot1-301 SUMO 419*, CSC inhib -7, Efflux pump mplx 0, Beta apoptosis 0 and Mot1 SUMO dose 1.
For COc1ccc(NC2CC(=O)N(C(C)C)C2=O)cc1 (stereo not given) the results were Mot1-301 SUMO 507*, T cruzi repl -9, CSC inhib 15, Efflux pump mplx 0, WT yeast gro inh -2, Beta apoptosis 1 and Mot1 SUMO dose 0.
Screening Cc1ccc(N2CN=c3s/c(=C\c4ccccn4)c(=O)n3C2)cc1 returned Mot1-301 SUMO -7, T cruzi repl -3, CSC inhib -9, Efflux pump mplx 0 and WT yeast gro inh 17.
Screening Cc1ccc(C)c(C(C)NC(=O)c2ccncc2)c1 (stereo not given) returned Mot1-301 SUMO 752*, T cruzi repl -6, CSC inhib 0, Efflux pump mplx 0, Beta apoptosis -1 and Mot1 SUMO dose 0.
`O=C(NCC1CCN(Cc2ccccc2Cl)CC1)Nc1ccccc1F` gave Mot1-301 SUMO 606*, T cruzi repl 12, CSC inhib 6, Efflux pump mplx 0, Beta apoptosis -1 and Mot1 SUMO dose 0.
For O=c1[nH]nc(Cc2ccc(-c3ccccc3Cl)o2)c2ccccc12 the results were Mot1-301 SUMO 360*, T cruzi repl -1, Efflux pump mplx 0, WT yeast gro inh -12, Beta apoptosis 0 and Mot1 SUMO dose 0.
For Cc1ccc(C2C(C(=O)c3cccs3)=C(O)C(=O)N2c2ccc(S(N)(=O)=O)cc2)cc1 (stereo not given) the results were Mot1-301 SUMO 932*, T cruzi repl 14, CSC inhib -2, Efflux pump mplx 0, Beta apoptosis 1 and Mot1 SUMO dose 0.
